Assay results: ChEMBL document CHEMBL4145675, “2-Phenylquinoline S. aureus NorA Efflux Pump Inhibitors: Evaluation of the Importance of Methoxy Group Introduction” (J Med Chem, 2018)
Values after ≈ are worked out from the molar mass of the structure shown. Active and inactive are the calls of the source. The calls are words filed in the database; no cut-off is given here.

Experiments:
[1] = biological target: T1, Quinolone resistance protein NorA (Staphylococcus aureus) (UniProt P0A0J7); test: Inhibition of NorA in Staphylococcus aureus SA-1199B expressing GrlA A116E mutant assessed as reduction in EtBr efflux at 50 uM incubated for 5 mins by fluorescence based assay
T1 sequence (whole entry): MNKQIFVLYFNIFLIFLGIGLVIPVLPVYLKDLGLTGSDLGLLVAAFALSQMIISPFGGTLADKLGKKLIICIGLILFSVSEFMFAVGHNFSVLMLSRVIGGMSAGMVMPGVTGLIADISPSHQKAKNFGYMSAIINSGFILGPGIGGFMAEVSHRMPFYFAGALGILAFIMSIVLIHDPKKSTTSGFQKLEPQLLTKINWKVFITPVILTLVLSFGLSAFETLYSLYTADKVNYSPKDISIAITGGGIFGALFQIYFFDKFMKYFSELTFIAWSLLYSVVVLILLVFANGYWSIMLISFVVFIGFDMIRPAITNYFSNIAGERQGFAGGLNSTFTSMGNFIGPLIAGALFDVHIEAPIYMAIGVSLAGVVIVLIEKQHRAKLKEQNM
Procedure, shortened: (§1)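 Cells were grown overnight in cation-supplemented Mueller-Hinton broth at 35 °C and subcultured to OD600 0.7–0.8. They were loaded at OD600 0.8 with 25 µM EtBr plus 100 µM CCCP (final) for 20 min at room temperature. Cells were then resuspended in fresh broth with or without compound, 50 µM for the single-point screen or a concentration series for IC50. Fluorescence (ex 485/em 645 nm) was read for 5 min. Inhibition was calculated from the fluorescence decrease versus untreated cells. Biological triplicate, each run twice.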

[2] = biological target: Quinolone resistance protein NorA (Staphylococcus aureus, UniProt P0A0J7, A116E); test: Inhibition of NorA in Staphylococcus aureus SA-1199B expressing GrlA A116E mutant assessed as reduction in EtBr efflux incubated for 5 mins by fluorescence based assay; procedure, shortened: as §1
Staphylococcus aureus [3] = test: Antimicrobial activity against Staphylococcus aureus SA-1199B expressing wild type norA and co-expressing GrlA A116E mutant by microdilution method; type: organism-based; conditions: in vivo
Procedure, shortened: (§2)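 CLSI broth microdilution MIC of the compound alone. Strains: SA-K1902 (norA deleted), SA-K2378 (SA-K1902 carrying norA plus its promoter on multicopy plasmid pCU1), SA-1199B (norA overexpressing, GrlA A116E).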

[4] = biological target: T1, Quinolone resistance protein NorA (Staphylococcus aureus); test: Inhibition of NorA in Staphylococcus aureus SA-1199B expressing GrlA A116E mutant assessed as minimal potentiating drug concentration causing 8 fold reduction in ciprofloxacin MIC by microdilution method based Checkerboard assay
Staphylococcus aureus [5] = test: Synergistic potentiation of ciprofloxacin-induced antimicrobial activity against wild type Staphylococcus aureus ATCC 25923 at 0.78 to 100 ug/ml by microdilution method based Checkerboard assay; type: functional, organism-based
Staphylococcus aureus [6] = test: Synergistic potentiation of ciprofloxacin-induced antimicrobial activity against Staphylococcus aureus SA-1199 at 0.78 to 100 ug/ml by microdilution method based Checkerboard assay; type: functional, organism-based
[7] = biological target: T1, Quinolone resistance protein NorA (Staphylococcus aureus); test: Inhibition of NorA in Staphylococcus aureus SA-1199B expressing GrlA A116E mutant assessed as synergistic potentiation of ciprofloxacin-induced antimicrobial activity at 0.78 to 100 ug/ml by microdilution method based Checkerboard assay
Staphylococcus aureus [8] = test: Antimicrobial activity against Staphylococcus aureus ATCC 25923 by microdilution method; type: organism-based; conditions: in vivo
Procedure, shortened: (§3)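 Broth microdilution MIC per CLSI guidelines. ATCC 25923 is norA wild-type. SA-1199B overexpresses norA and carries an A116E GrlA substitution.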

Staphylococcus aureus [9] = test: Antimicrobial activity against Staphylococcus aureus SA-1199B expressing wild type norA by microdilution method; type: organism-based; conditions: in vivo; procedure, shortened: as §3
Staphylococcus aureus [10] = test: Antimicrobial activity against NorA deficient Staphylococcus aureus SA-K1902 by microdilution method; type: organism-based; conditions: in vivo; procedure, shortened: as §2
[11] = biological target: T1, Quinolone resistance protein NorA (Staphylococcus aureus); test: Inhibition of NorA in Staphylococcus aureus SA-1199B expressing GrlA A116E mutant assessed as synergistic potentiation of ciprofloxacin-induced antimicrobial activity at 0.78 ug/ml by microdilution method based Checkerboard assay

SMILES | inhibition [1] [%] | IC50 [2] [µM] | MIC (Staphylococcus aureus [3]) [µM] | Activity [4] [µg/mL] | synergistic potentiation of ciprofloxacin activity (Staphylococcus aureus [5]) | inhibition (Staphylococcus aureus [6]) | inhibition [7] | MIC (Staphylococcus aureus [8]) [µg/mL] | MIC (Staphylococcus aureus [9]) [µg/mL] | MIC (Staphylococcus aureus [10]) [µg/mL] | inhibition [11]
CCCOc1ccc(-c2cc(OCCCN(C)C)c3cccc(OC)c3n2)cc1 | 64.7 | – | – | – | – | – | – | – | – | – | –
CCCOc1ccc(-c2cc(OCCN(CC)CC)c3cccc(OC)c3n2)cc1 | 83.1 | 13.7 | 245 (≈ 100 µg/mL) | – | – | – | – | – | – | – | –
CCCOc1ccc(-c2cc(OCCN3CCCCCC3)c3c(OC)cc(OC)cc3n2)cc1 | 74.1 | – | – | – | – | – | – | – | – | – | –
CCCOc1ccc(-c2cc(OCCN(CC)CC)c3c(OC)cc(OC)cc3n2)cc1 | 93.1 | 2.8 | > 228 | 1.56 | Active | Active | Active | 100 (≈ 228 µM) | > 100 | 25 (≈ 57 µM) | –
CCCOc1ccc(-c2cc(OCCN3CCCCC3)c3cccc(OC)c3n2)cc1 | 88.7 | 11.9 | 238 (≈ 100 µg/mL) | – | – | – | – | – | – | – | –
CCCOc1ccc(-c2cc(OCCN3CCCCCC3)c3cccc(OC)c3n2)cc1 | 72.8 | – | – | – | – | – | – | – | – | – | –
CCCOc1ccc(-c2cc(OCCN3CCc4cc(OC)c(OC)cc4C3)c3cccc(OC)c3n2)cc1 | 65.5 | – | – | – | – | – | – | – | – | – | –
CCCOc1ccc(-c2cc(OCCN3CCCCCC3)c3cc(OC)cc(OC)c3n2)cc1 | 80.3 | 1.8 | > 215 | 1.56 | Active | Active | Active | > 100 | > 100 | – | Active
CCCOc1ccc(-c2cc(OCCN3CCCCCC3)c3cc(OC)ccc3n2)cc1 | 92.2 | 8.1 | 28.7 (≈ 12.5 µg/mL) | < 3.13 | Active | Active | Active | 12.5 (≈ 28.8 µM) | 25 (≈ 57.5 µM) | – | –
CCCOc1ccc(-c2cc(OCCN3CCN(Cc4ccccc4)CC3)c3ccc(OC)cc3n2)cc1 | 92.1 | 7.3 | > 195 | > 100 | Active | Active | Active | > 100 | > 100 | – | –
CCCOc1ccc(-c2cc(O)c3cc(OC)c(OC)cc3n2)cc1 | 79.2 | – | – | – | – | – | – | – | – | – | –
CCCOc1ccc(-c2cc(OCCCl)c3ccc(OC)cc3n2)cc1 | 57.5 | – | – | – | – | – | – | – | – | – | –
CCCOc1ccc(-c2cc(OCCCN(C)C)c3ccc(OC)cc3n2)cc1 | 100 | 4.3 | 232 (≈ 91.5 µg/mL) | 6.25 | Active | Active | Active | 100 (≈ 253 µM) | 100 (≈ 253 µM) | – | –
C=COc1cc(-c2ccc(OCCC)cc2)nc2c(OC)cccc12 | 13.3 | – | – | – | – | – | – | – | – | – | –
CCCOc1ccc(-c2cc(OCCCl)c3cc(OC)ccc3n2)cc1 | 10.5 | – | – | – | – | – | – | – | – | – | –
CCCOc1ccc(-c2cc(OCCCN(C)C)c3cc(OC)ccc3n2)cc1 | 79.5 | – | – | – | – | – | – | – | – | – | –
CCCOc1ccc(-c2cc(OCCN3CCCCC3)c3cc(OC)c(OC)cc3n2)cc1 | 92.1 | 3.9 | > 222 | 3.13 | Active | Active | Active | 100 (≈ 222 µM) | > 100 | – | –

SMILES | inhibition [1] [%] | IC50 [2] [µM] | MIC (Staphylococcus aureus [3]) [µM] | Activity [4] [µg/mL] | synergistic potentiation of ciprofloxacin activity (Staphylococcus aureus [5]) | inhibition (Staphylococcus aureus [6]) | inhibition [7] | MIC (Staphylococcus aureus [8]) [µg/mL] | MIC (Staphylococcus aureus [9]) [µg/mL] | MIC (Staphylococcus aureus [10]) [µg/mL] | inhibition [11]
CCCOc1ccc(-c2cc(OCCN3CCCCCC3)c3cc(OC)c(OC)cc3n2)cc1 | 67.9 | – | – | – | – | – | – | – | – | – | –
CCCOc1ccc(-c2cc(OCCN3CCCCC3)c3c(OC)cccc3n2)cc1 | 83.4 | 19.1 | 59.4 (≈ 25 µg/mL) | – | – | – | – | – | – | – | –
CCCOc1ccc(-c2cc(OCCN(CC)CC)c3c(OC)cccc3n2)cc1 | 96.5 | 9.4 | 30.6 (≈ 12.5 µg/mL) | 3.13 | Active | Active | Active | 12.5 (≈ 30.6 µM) | 12.5 (≈ 30.6 µM) | – | Active
CCCOc1ccc(-c2cc(OCCN3CCNCC3)c3cc(OC)ccc3n2)cc1 | 84.4 | 15.6 | 29.6 (≈ 12.5 µg/mL) | – | – | – | – | – | – | – | –
CCCOc1ccc(-c2cc(OCCN3CCCCC3)c3c(OC)cc(OC)cc3n2)cc1 | 49.7 | – | – | – | – | – | – | – | – | – | –
CCCOc1ccc(-c2cc(OCCN3CCCCCC3)c3c(OC)cccc3n2)cc1 | 74.8 | – | – | – | – | – | – | – | – | – | –
CCCOc1ccc(-c2cc(OCCN(CC)CC)c3cc(OC)cc(OC)c3n2)cc1 | 92.4 | 4.6 | > 228 | 6.25 | Active | Active | Active | 100 (≈ 228 µM) | > 100 | – | –
CCCOc1ccc(-c2cc(OCCN3CCc4cc(OC)c(OC)cc4C3)c3cc(OC)ccc3n2)cc1 | 33 | – | – | – | – | – | – | – | – | – | –
CCCOc1ccc(-c2cc(OCCN3CCN(Cc4ccccc4)CC3)c3cc(OC)ccc3n2)cc1 | 32 | – | – | – | – | – | – | – | – | – | –
CCCOc1ccc(-c2cc(OCCN(CC)CC)c3cc(OC)c(OC)cc3n2)cc1 | 95.4 | 4.1 | > 228 | 50 | Active | Active | Active | 100 (≈ 228 µM) | > 100 | – | –
CCCOc1ccc(-c2cc(OCCCl)c3cccc(OC)c3n2)cc1 | 6.8 | – | – | – | – | – | – | – | – | – | –
CCCOc1ccc(-c2cc(OCCN3CCNCC3)c3ccc(OC)cc3n2)cc1 | 100 | 5.5 | 237 (≈ 99.9 µg/mL) | 6.25 | Active | Active | Active | 100 (≈ 237 µM) | 100 (≈ 237 µM) | – | –
CCCOc1ccc(-c2cc(OCCN3CCCCCC3)c3ccc(OC)cc3n2)cc1 | 91.3 | 4.9 | 212.3 (≈ 92.3 µg/mL) | 3.13 | Active | Active | Active | > 100 | 100 (≈ 230 µM) | – | Active
CCCOc1ccc(-c2cc(OCCN3CCCCC3)c3cc(OC)cc(OC)c3n2)cc1 | 93.8 | 3.8 | > 222 | 6.25 | Active | Active | Active | 100 (≈ 222 µM) | > 100 | – | –
CCCOc1ccc(-c2cc(O)c3ccc(OC)cc3n2)cc1 | 55.7 | – | – | – | – | – | – | – | – | – | –
CCCOc1ccc(-c2cc(OCCN3CCNCC3)c3cccc(OC)c3n2)cc1 | 100 | 9.9 | > 237 | 25 | Active | Active | Active | > 100 | > 100 | – | –
CCCOc1ccc(-c2cc(O)c3c(OC)cccc3n2)cc1 | 91.4 | 4.1 | 40.4 (≈ 12.5 µg/mL) | – | – | – | – | – | – | – | –
